From EPA's CvTdb concentration-time database
Several values for one entry are separate records, joined by “and”; a condition that tells them apart may be missing. Equal values may be shown once.

How the values were obtained:
rat [1] = assay: concentration in liver after dosing; conditions: dosed: benzo(a)pyrene, 40 umol/kg, iv, male, Sprague Dawley
rat [2] = assay: concentration in blood after dosing (% dose/mL); conditions: dosed: benzo(a)pyrene, 117 nmol, iv, male, Sprague Dawley
rat [3] = assay: concentration in skin after dosing; conditions: dosed: benzo(a)pyrene, 40 umol/kg, iv, male, Sprague Dawley
rat [4] = assay: concentration in adipose after dosing; conditions: dosed: benzo(a)pyrene, 40 umol/kg, iv, male, Sprague Dawley
rat [5] = assay: concentration in lung after dosing; conditions: dosed: benzo(a)pyrene, 40 umol/kg, iv, male, Sprague Dawley
rat [6] = assay: concentration in blood after dosing; conditions: dosed: benzo(a)pyrene, 40 umol/kg, iv, male, Sprague Dawley
rat [7] = assay: concentration in kidney after dosing; conditions: dosed: benzo(a)pyrene, 40 umol/kg, iv, male, Sprague Dawley
rat [8] = assay: concentration in feces after dosing; conditions: dosed: benzo(a)pyrene, 40 umol/kg, iv, male, Sprague Dawley
human = assay: concentration in blood after dosing; conditions: dosed: chlorobenzene, 10 ppm, inhalation, duration: 8 hr
Summary of the method: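 Concentration-versus-time or amount-versus-time points were compiled from published in vivo toxicokinetic studies and from two structured collections. The studies were found by PubMed searching, classifier screening and manual review. Points were mostly digitised from plot screenshots with WebPlotDigitizer, otherwise copied from tables, and kept in the reported units. Dose, route, subject details and medium were curated by hand from each paper, and sampling and analytical methods follow each source and were often unreported.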

c1ccc2c(c1)cc1ccc3cccc4ccc2c1c34 [benzo(a)pyrene]
Conditions	concentration in adipose [µmol/kg]	concentration in blood	concentration in feces [µmol/kg]	concentration in kidney [µmol/kg]	concentration in liver [µmol/kg]	concentration in lung [µmol/kg]	concentration in skin [µmol/kg]
rat [1], 2 h	–	–	–	–	2.31	–	–
rat [1], 4 h	–	–	–	–	1.91	–	–
rat [1], 8 h	–	–	–	–	1.79	–	–
rat [1], 16 h	–	–	–	–	0.574	–	–
rat [1], 24 h	–	–	–	–	0.21	–	–
rat [1], 33 h	–	–	–	–	0.165	–	–
rat [1], 48 h	–	–	–	–	0.0546	–	–
rat [1], 72 h	–	–	–	–	0.0254	–	–
rat [2], 0.3233 h	–	0.081	–	–	–	–	–
rat [2], 0.4938 h	–	0.0586	–	–	–	–	–
rat [2], 0.7433 h	–	0.0404	–	–	–	–	–
rat [2], 0.9867 h	–	0.0307	–	–	–	–	–
rat [2], 1.736 h	–	0.012	–	–	–	–	–
rat [2], 2.474 h	–	0.00662	–	–	–	–	–
rat [2], 3.463 h	–	0.00438	–	–	–	–	–
rat [2], 3.977 h	–	0.00384	–	–	–	–	–
rat [2], 4.987 h	–	0.00267	–	–	–	–	–
rat [2], 55 s	–	0.859	–	–	–	–	–
rat [2], 206 s	–	0.278	–	–	–	–	–
rat [3], 2 h	–	–	–	–	–	–	7.56
rat [3], 4 h	–	–	–	–	–	–	2.74
rat [3], 8 h	–	–	–	–	–	–	1.7
rat [3], 16 h	–	–	–	–	–	–	0.783
rat [3], 24 h	–	–	–	–	–	–	0.102
rat [3], 33 h	–	–	–	–	–	–	0.0296
rat [3], 48 h	–	–	–	–	–	–	0.0205
rat [3], 72 h	–	–	–	–	–	–	0.018
rat [4], 2 h	2.47	–	–	–	–	–	–
rat [4], 4 h	1.4	–	–	–	–	–	–
rat [4], 8 h	3.23	–	–	–	–	–	–
rat [4], 16 h	3.19	–	–	–	–	–	–
rat [4], 24 h	2.11	–	–	–	–	–	–
rat [4], 33 h	2.4	–	–	–	–	–	–
rat [4], 48 h	1.27	–	–	–	–	–	–
rat [4], 72 h	0.663	–	–	–	–	–	–
rat [5], 2 h	–	–	–	–	–	17	–
rat [5], 4 h	–	–	–	–	–	10.2	–
rat [5], 8 h	–	–	–	–	–	17.6	–
rat [5], 16 h	–	–	–	–	–	16.9	–
rat [5], 24 h	–	–	–	–	–	8.02	–
rat [5], 33 h	–	–	–	–	–	11.2	–
rat [5], 48 h	–	–	–	–	–	7.35	–
rat [5], 72 h	–	–	–	–	–	5.18	–
rat [6], 2 h	–	0.422 µmol/kg	–	–	–	–	–
rat [6], 4 h	–	0.118 µmol/kg	–	–	–	–	–
rat [6], 8 h	–	0.076 µmol/kg	–	–	–	–	–
rat [6], 16 h	–	0.0274 µmol/kg	–	–	–	–	–
rat [6], 24 h	–	0.0156 µmol/kg	–	–	–	–	–
rat [6], 33 h	–	0.0066 µmol/kg	–	–	–	–	–
rat [6], 48 h	–	0.005 µmol/kg	–	–	–	–	–
rat [6], 72 h	–	0.0024 µmol/kg	–	–	–	–	–
rat [7], 2 h	–	–	–	0.53	–	–	–
rat [7], 4 h	–	–	–	0.145	–	–	–
rat [7], 8 h	–	–	–	0.164	–	–	–
rat [7], 16 h	–	–	–	0.0435	–	–	–
rat [7], 24 h	–	–	–	0.0127	–	–	–
rat [7], 33 h	–	–	–	0.008	–	–	–
rat [7], 48 h	–	–	–	0.004	–	–	–
rat [7], 72 h	–	–	–	0.001	–	–	–
rat [8], 2 h	–	–	0.0005	–	–	–	–
rat [8], 4 h	–	–	0.002	–	–	–	–
rat [8], 8 h	–	–	0.0127	–	–	–	–
rat [8], 16 h	–	–	0.0779	–	–	–	–
rat [8], 24 h	–	–	0.351	–	–	–	–
rat [8], 33 h	–	–	0.382	–	–	–	–
rat [8], 48 h	–	–	0.354	–	–	–	–
rat [8], 72 h	–	–	0.397	–	–	–	–

Clc1ccccc1 [chlorobenzene]
human
Conditions	concentration in blood
8.065 h	182 ng/mL
8.199 h	192 ng/mL and 167 ng/mL and 100 ng/mL
8.252 h	145 ng/mL
8.284 h	200 ng/mL
8.434 h	120 ng/mL
8.451 h	158 ng/mL
8.532 h	65.3 ng/mL
8.536 h	158 ng/mL and 140 ng/mL
8.617 h	112 ng/mL
8.633 h	109 ng/mL
8.82 h	107 ng/mL
8.872 h	128 ng/mL and 140 ng/mL and 51.8 ng/mL
9.018 h	102 ng/mL
9.124 h	119 ng/mL
9.201 h	49.6 ng/mL and 92.9 ng/mL
9.205 h	119 ng/mL
9.387 h	98.1 ng/mL
9.533 h	78.8 ng/mL and 44.2 ng/mL
9.537 h	108 ng/mL
9.582 h	100 ng/mL
9.87 h	96 ng/mL and 69.7 ng/mL and 42.1 ng/mL
10.2 h	40.5 ng/mL and 77.5 ng/mL and 91.3 ng/mL
10.53 h	50.2 ng/mL and 63.4 ng/mL and 71.5 ng/mL
10.86 h	41.7 ng/mL
10.87 h	58.7 ng/mL and 66.2 ng/mL
11.2 h	60.9 ng/mL
